Here are results for 1 molecule from ChEMBL document CHEMBL3817728, “Synthesis, Evaluation, and Mechanism Study of Novel Indole-Chalcone Derivatives Exerting Effective Antitumor Activity Through Microtubule Destabilization in Vitro and in Vivo” (J Med Chem, 2016).

One may read the IC50 as the concentration needed to halve the response being measured.

The source made the active and inactive calls. The rule behind the calls is not given here.

The test system of data set [1] is A549. Put plainly: Induction of apoptosis in human A549 cells assessed as viable cells at 10 nM after 48 hrs by annexin V-FITC/propidium iodide staining-based flow cytometric method (reference value: 98.1%). To be noted: A549, 48 h, read-out: Activity. The class given is functional. In a few lines:
(§1)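 A549 cells exposed 24 h or 48 h at indicated concentrations, then trypsinized, harvested and stained with Annexin V-FITC and PI; flow cytometry quadrants scored as necrotic (upper left), late apoptotic (upper right), live (bottom left) and early apoptotic (bottom right). Five independent experiments, representative shown.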
For orientation: Flow cytometry measures light scatter and fluorescence of single cells or particles in a stream.

The nature of data set [2]: Metabolic stability in Sprague-Dawley rat liver microsomes assessed as compound remaining at 150 mins in presence of NADPH regenerating system by HPLC method. Type of data set: ADME. Conditions: read-out: Stability. The method in brief:
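Rat liver microsomes incubated with compound at 37 ℃ for indicated times in buffer containing NADPH regenerating system; residual parent determined by HPLC.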

Data set [3] relates to A549. The data set is described as follows: Disruption of microtubule network in human A549 cells assessed as multipolarization of spindle at 10 nM after 24 hrs by Hoechst 33342 staining-based laser scanning confocal microscopic analysis. The class given is cell-based. In a few lines:
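A549 cells plated in confocal dishes and incubated with compound for 24 h. Cells were then fixed and stained, and microtubule and spindle organization was imaged by laser confocal microscopy. Experiments done five times; representative results shown.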

Another data set relates to HUVEC. Put plainly: Cytotoxicity against quiescent HUVEC assessed as growth inhibition after 48 hrs in presence of 0.5% fetal calf serum and absence of growth factor by MTT assay. The class given is cell-based. To be noted: Homo sapiens. In a few lines:
(§2)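 Non-tumorigenic cells given 48 h compound exposure, and viability read by MTT. IC50 is mean ± SE from dose-response curves of at least three independent experiments. HUVECs were kept quiescent in endothelial cell medium with 0.5% fetal calf serum and no growth factor.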

Data set [4] is described as follows: Cytotoxicity against HLF assessed as growth inhibition after 48 hrs by MTT assay. Conditions: Homo sapiens. The method in brief:
as §2
Background: Tetrazolium dyes change colour on reduction, which living cells bring about.

Data set [5] is described as follows: Selectivity ratio of IC50 for quiescent HUVEC to IC50 for human A549 cells. The class given is ADME, cell-based. Conditions: quiescent HUVEC versus A549 cells, read-out: Ratio IC50. In a few lines:
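Selectivity ratio = IC50 in normal cells / IC50 in A549; IC50 values mean ± SE from dose-response curves of at least three independent experiments. HUVECs kept quiescent in endothelial cell medium with 0.5% fetal calf serum, no growth factor.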

For the next data set, the system named is A2780. The data set is described as follows: Resistance index, ratio of IC50 for human A2780/TAX cells to IC50 for human A2780 cells. The class given is functional.
The subject of data set [6] is A549. Put plainly: Resistance index, ratio of IC50 for human A549/CDDP cells to IC50 for human A549 cells. The class given is functional.
The nature of data set [7]: Cytotoxicity against human MCF7/DX cells assessed as growth inhibition after 48 hrs by MTT assay. Type of data set: functional, cell-based. In a few lines: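 Drug-resistant lines were tested by a 48 h MTT viability assay. IC50 was derived from dose-response curves and reported as mean ± SE of at least three independent experiments.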
Data set [8] deals with A549. Put plainly: Induction of apoptosis in human A549 cells assessed as viable cells at 1 nM after 48 hrs by annexin V-FITC/propidium iodide staining-based flow cytometric method (reference value: 98.1%). Type of data set: functional. To be noted: A549, 48 h, read-out: Activity. The method in brief: as §1
Data set [9] deals with A549. The data set is described as follows: Induction of apoptosis in human A549 cells assessed as early apoptotic cells at 1 nM after 48 hrs by annexin V-FITC/propidium iodide staining-based flow cytometric method (reference value: 1.95%). Type of data set: functional.

For `COc1ccc2c(/C=C(\C)C(=O)c3cc(OC)c(OC)c(OC)c3)c[nH]c2c1`, the viability at 0.01 µM with A549 [1] was 15.6%. Also, in [2], the remaining at 2.5 h was 54.1%. In addition, the result with A549 [3] was Active. Moreover, the IC50 in the data set with HUVEC was 163 nM; in data set [4], 5.67 µM; in data set [7], 9 nM. Moreover, the selectivity ratio in [5] was found to be 54.3. Further, the “Ratio IC50” value stood at 12.4 in the data set on A2780 and 1.33 with A549 [6]. Further, in the data set on A549 [8], the viability at 0.001 µM was found to be 66.8%. In addition, in the data set on A549 [9], the Activity stood at 18.9%.
